Values after ≈ are worked out from the molar mass of the structure shown.
Tests used:
Format in all cases: functional, cell-based
HT-29 = test: Growth inhibition of human HT-29 cells after 48 hrs by MTT assay; details: HT-29, 48 h
Procedure, shortened: (§1)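 Cells seeded at 5000/well and left 24 h at 37 °C to attach. Samples in DMSO diluted into McCoy's 5A with 10% FBS, penicillin/streptomycin, amphotericin B and glutamine at 5, 10, 25, 37 and 50 µg/mL, 48 h, 37 °C. MTT 2.41 mmol/L for 3 h, formazan dissolved in DMSO, absorbance 595 nm. Reported as % cell growth, n = 8; IC50 by curve fitting.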

HCT-116 = test: Growth inhibition of human HCT116 cells after 48 hrs by MTT assay; details: HCT-116, 48 h; procedure, shortened: as §1
BT-20 = test: Growth inhibition of human BT20 cells
HeLa = test: Growth inhibition of human HeLa cells
FM3A = test: Growth inhibition of mouse FM3A cells

Row | SMILES | IC50 (HT-29) [µg/mL] | IC50 (HCT-116) [µg/mL] | IC50 (BT-20) [µg/mL] | IC50 (HeLa) [µg/mL] | IC50 (FM3A) [nM]
1 | CCCCCCCCCCCCCCCCCCCc1cc(O)cc(O)c1 | > 50 | 36.2 (≈ 96.1 µM) |  |  | 
2 | CCCCCCCCCCCCCCCCCCCCCCCCCc1cc(O)cc(O)c1 | > 50 | > 50 |  |  | 
3 | CC/C=C\C/C=C\C/C=C\CCCCCCCCCc1cc(O)cc(O)c1 | 39.5 (≈ 107 µM) | 20 (≈ 54.1 µM) |  |  | 
4 | CCCCCCCCCCCCCCCCCCCCCC(=O)Cc1cc(O)cc(O)c1 |  | > 50 |  |  | 
5 | CCCCCCCCCCCCCCCCCCCCCc1cc(O)cc(O)c1 | > 50 | > 50 |  |  | 
6 | CCCCCCCCCCCCCCCCCCCCCCCc1cc(O)cc(O)c1 | > 50 | > 50 |  |  | 
7 | CCCCCCCCCCCCCCCCCCCC(=O)Cc1cc(O)cc(O)c1 |  | 16.6 (≈ 39.7 µM) |  |  | 

Now from value to compound, other results behind:

Row | IC50 (HT-29) [µg/mL] | IC50 (HCT-116) [µg/mL] | IC50 (BT-20) [µg/mL] | IC50 (HeLa) [µg/mL] | SMILES | IC50 (FM3A) [nM]
8 | 35.6 (≈ 103 µM) | 20 (≈ 57.8 µM) |  |  | CCCC/C=C\CCCCCCCCCCCc1cc(O)cc(O)c1 | 
9 |  | 17.6 (≈ 47.1 µM) |  |  | CCCC/C=C\CCCCCCCCCCCCCc1cc(O)cc(O)c1 | 
10 | 46.9 (≈ 116 µM) | 22.3 (≈ 55.3 µM) |  |  | CCCC/C=C\CCCCCCCCCCCCCCCc1cc(O)cc(O)c1 | 
11 | 31.1 (≈ 89.4 µM) | 18.9 (≈ 54.3 µM) |  |  | CCCCCCCCCCCCCCCCCc1cc(O)cc(O)c1 | 
12 | 30.4 (≈ 81.2 µM) | 11.6 (≈ 30.9 µM) |  |  | CCCCCC/C=C\CCCCCCCCCCCc1cc(O)cc(O)c1 | 
13 | 48.3 (≈ 130 µM) | 27.1 (≈ 72.6 µM) |  |  | CCCCC/C=C\C/C=C\CCCCCCCCCc1cc(O)cc(O)c1 | 
14 |  |  | 6.25 (≈ 19.5 µM) | 4.02 (≈ 12.5 µM) | CCCCCCCCCCCCCCCc1cc(O)cc(O)c1 [CARDOL] | 2800
